Series [1] concerns Mus musculus. Put plainly: Anticonvulsant activity in mice using sc Met seizure test;NA means inactive. In kind it is functional, organism-based. In outline: (§1)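 Mice were dosed at 30, 100, 300 and 600 mg/kg, four per dose, and tested at 30 min and 4 h. Pentylenetetrazol was then given subcutaneously at its CD99. Protection means absence of even a threshold seizure (one clonic spasm of 5 s). ED50 was estimated graphically, some at peak-effect time or 4 h. Litchfield-Wilcoxon 95% limits apply where confirmed.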

The species entered for series [2] is Mus musculus. Put plainly: Anticonvulsant activity in mice using MES seizure test;NA means inactive. Type of series: functional, organism-based. In outline:
(§2)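 Mice were injected at 30, 100, 300 and 600 mg/kg, four per dose, and tested at 30 min and 4 h. Protection means abolition of the hindlimb tonic extensor component of the maximal electroshock seizure (60 Hz alternating current, 50 mA, 0.2 s, corneal electrodes). ED50 was estimated graphically. Confirmed values carry Litchfield-Wilcoxon 95% confidence limits.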

Series [3] is described as follows: Anticonvulsant activity expressed as toxic dose in rotarod test (0.5 hr) in mice. In kind it is toxicity, organism-based. To be noted: mouse, in vivo. In outline: (§3)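 Acute neurotoxicity in mice by rotorod test after injection at 30, 100, 300 and 600 mg/kg, read at 30 min and 4 h, four animals per dose. TD50 is the median neurotoxic dose, estimated graphically; where confidence limits are given they are 95% limits by the Litchfield-Wilcoxon method from additional ADD testing.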

In series [4] the test system is Mus musculus. Put plainly: Anticonvulsant activity expressed as toxic dose in rotarod test (0.5 hr) in mice;4 out of 4 mice died at 600 mg/kg; wild running and tonic extension convulsion at 300 mg/kg;NA means inactive. Type of series: ADME, organism-based. To be noted: in vivo. In outline:
(§4)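 Mice, rotorod test of acute neurotoxicity at 0.5 h. Doses 30, 100, 300 and 600 mg/kg, four animals per dose, with positives assessed by four more observations. Median neurotoxic dose (TD50) was estimated graphically from combined ADD and in-house screening. Where confirmed by further ADD testing, 95% confidence limits were calculated by Litchfield-Wilcoxon.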
For orientation: The rotarod test checks motor coordination on a turning rod.

Series [5] deals with Mus musculus. Put plainly: Anticonvulsant activity in mice using sc Met seizure test;Activity is determined at 4h. In kind it is functional. Summed up: (§5)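 Subcutaneous pentylenetetrazol at the CD99 convulsant dose was given to mice pretreated at 30–600 mg/kg, four per dose, with tests at 30 min and 4 h. Protection is the absence of even a threshold seizure (one clonic spasm episode of 5 s). ED50 is estimated graphically or determined at the time of peak effect; 95% limits are by Litchfield-Wilcoxon.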

The test system of series [6] is Mus musculus. Put plainly: Anticonvulsant activity in mice using MES seizure test;Compound is neurotoxic at 300 mg/kg dose. In kind it is functional, organism-based. Also on record: dose 300 mg/kg.
The subject of series [7] is Mus musculus. Put plainly: Anticonvulsant activity in mice using sc Met seizure test. Type of series: functional. Summed up: as §1
The species entered for series [8] is Mus musculus. Put plainly: Anticonvulsant activity expressed as toxic dose in rotarod test (0.5 hr) in mice;NA means inactive. Type of series: ADME, organism-based. To be noted: in vivo. Summed up: as §4
The species entered for series [9] is Mus musculus. Put plainly: Anticonvulsant activity in mice using MES seizure test;Activity determined at time of peak effect (0.5 hr) and value ranges from (48-56). Type of series: functional. Summed up:
as §2

Series [10] is described as follows: Anticonvulsant activity expressed as toxic dose in rotarod test (0.5 hr) in mice;Activity determined at time of peak effect (0.5 hr) and value ranges from(47-65). Type of series: ADME, organism-based. The conditions noted are these: mouse, in vivo. Summed up:
as §4

The species entered for series [11] is Mus musculus. Put plainly: Anticonvulsant activity in mice using MES seizure test; determined at time of peak effect (0.5 hr). Type of series: functional. In outline: as §2
The test system of series [12] is Mus musculus. Put plainly: Anticonvulsant activity in mice using sc Met seizure test;Activity determined at the time of peak effect (1hr) and value ranges from (26-62). In kind it is functional. In outline: as §5
The nature of series [13]: Anticonvulsant activity expressed as toxic dose in rotarod test (0.5 hr) in mice;Activity determined at the time of peak effect (0.5 hr) and value ranges from (126-147). In kind it is ADME, organism-based. To be noted: mouse, in vivo. In outline:
as §3

Series [14] is filed under the species Mus musculus. Put plainly: Anticonvulsant activity in mice using MES seizure test. In kind it is functional. Summed up: as §2
The test system of series [15] is Mus musculus. Put plainly: Anticonvulsant activity in mice using sc Met seizure test;Activity determined at 4h. In kind it is functional. In outline: as §5
Series [16] concerns Mus musculus. Put plainly: Anticonvulsant activity in mice using MES seizure test;Compound is neurotoxic at 100 mg/kg. Type of series: functional, organism-based. Also on record: dose 100 mg/kg.
A short description of series [17]: Anticonvulsant activity expressed as toxic dose in rotarod test (0.5 hr) in mice;Activity determined at time of peak effect (0.5 hr). To be noted: mouse, in vivo. Type of series: ADME, organism-based. In outline:
as §3

Series [18] has as its system Mus musculus. Put plainly: Anticonvulsant activity in mice using sc Met seizure test;Activity determined at time of peak effect (0.5 hr) and value ranges from(12-20). In kind it is functional. In outline:
as §5

The species entered for series [19] is Mus musculus. Put plainly: Anticonvulsant activity in mice using MES seizure test;Activity determined at time of peak effect (0.5 hr) and value ranges from(48-55). Type of series: functional.
A short description of series [20]: Anticonvulsant activity expressed as toxic dose in rotarod test (0.5 hr) in mice;Value ranges from(36-43). Type of series: ADME, organism-based. The conditions noted are these: mouse, in vivo. Summed up: as §3
The subject of series [21] is Mus musculus. Put plainly: Anticonvulsant activity in mice using sc Met seizure test;Compound is neurotoxic at 5 mg/kg. Type of series: functional, organism-based. Also on record: dose 5 mg/kg.
The subject of series [22] is Mus musculus. Put plainly: Anticonvulsant activity in mice using MES seizure test;Compound is neurotoxic at 30 mg/kg dose. In kind it is functional, organism-based. Also on record: dose 30 mg/kg.

Calls of active or inactive are those of the source.

For `COC(=O)c1c(C)c(C)cc2c(=O)n(-c3ccccc3F)c(C)nc12`, the ED50 result in series [1] and in series [2] was “inactive” in each case. The TD50 at 0.5 h in series [3] came to 280 mg/kg.

Turning to `Cc1cc2c(=O)n(-c3ccccn3)c(C)nc2c(C(=O)O)c1C`, the ED50 result in [1] and in series [2] was “inactive” in each case. For the same compound, the TD50 result in [4] is recorded as “Not Active”.

For the compound `Cc1nc2cccnc2c(=O)n1-c1ccc(C(F)(F)F)cc1`, it took a dose of 90 mg/kg to reach the 50% effect level in series [5] (ED50). Besides, the ED50 entry in series [6] was “inactive”. This compound also returned a TD50 at 0.5 h in series [3] of 170 mg/kg.

Compound `COC(=O)c1c(C)c(C)cc2c(=O)n(-c3ccccc3C)c(C)nc12` gave an ED50 in series [7] of 600 mg/kg. Moreover, the ED50 entry in series [2] is “inactive”. Besides, in series [8], the TD50 entry was “Not Active”.

Regarding `Cc1ccccc1-n1c(C)nc2ccccc2c1=O` [METHAQUALONE], the ED50 in series [9] came to 52 mg/kg. For the same compound, the TD50 at 0.5 h in series [10] was 55 mg/kg.

On to `COC(=O)c1c(C)c(C)cc2c(=O)n(-c3ccccn3)c(C)nc12`, for which, in series [11], the ED50 is 52 mg/kg. Moreover, the ED50 result in series [1] was “inactive”. Moreover, the TD50 result in [8] was “Not Active”.

For `Cc1ccccc1-n1c(C)nc2ncccc2c1=O`, the ED50 in series [12] was found to be 40 mg/kg. Further, the ED50 result in series [6] was “inactive”. In addition, in series [13], the TD50 at 0.5 h stood at 137 mg/kg.

As for `Cc1cc2c(=O)n(-c3ccc(F)cc3)c(C)nc2c(C(=O)O)c1C`, the ED50 in [7] came out at 440 mg/kg. In addition, the ED50 entry in series [2] is “inactive”. The TD50 entry in series [8] is “Not Active”.

Turning to `COC(=O)c1c(C)c(C)cc2c(=O)n(-c3ccc(F)cc3)c(C)nc12`, the ED50 was 440 mg/kg in [7] and 600 mg/kg in series [14]. Besides, the TD50 entry in series [8] is “Not Active”.

`Cc1nc2cccnc2c(=O)n1-c1ccccc1C(F)(F)F` returned an ED50 in [15] of 100 mg/kg. The ED50 result in series [16] was “inactive”. This compound displayed a TD50 at 0.5 h in [17] of 100 mg/kg.

`COC(=O)c1c(C)c(C)cc2c(=O)n(-c3cccc(F)c3)c(C)nc12` came in with an ED50 in series [7] of 430 mg/kg. In addition, the ED50 entry in series [2] was “inactive”. The compound further displayed a TD50 at 0.5 h in series [3] of 540 mg/kg.

In the case of `Cc1ccccc1-n1c(C)nc2cccnc2c1=O`, the ED50 in series [18] is 16.5 mg/kg; in series [19] it was 52 mg/kg. The compound further registered a TD50 at 0.5 h in series [20] of 40 mg/kg.

For `Cc1nc2cccnc2c(=O)n1-c1ccc(Cl)cc1Cl`, the ED50 entry in series [21] and in [22] was “inactive” each time.

Take `Cc1nc2cccnc2c(=O)n1-c1cccc(C(F)(F)F)c1`: the ED50 result in [1] and in series [2] was “inactive” each time. Further, the TD50 at 0.5 h in series [3] is 50 mg/kg.

Broadly, the ED50 is the dose at which the effect has come halfway, by size or by number of responders. In general, TD50 refers to the dose at which the toxic effect under study appears in half of the subjects.

(Values after ChEMBL document CHEMBL1122451, “Synthesis of 3,4-dihydro-4-oxoquinazoline derivatives as potential anticonvulsants” (J Med Chem, 1983).)
